Measurements published in ChEMBL document CHEMBL1782042, “Efficient microwave-assisted synthesis and antitumor activity of novel 4,4'-methylenebis[2-(3-aryl-4,5-dihydro-1H-pyrazol-5-yl)phenols]” (Eur J Med Chem, 2011).

Assays:
[1] = tested on: HOP-92; assay: Cytotoxicity against human HOP92 cells; assay type: cell-based
How it was run: (§1)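 NCI 60 human tumour cell line screen, second stage at five concentrations (100, 10, 1.0, 0.1 and 0.01 μM). Continuous drug exposure for 48 h, with cell growth estimated by sulforhodamine B protein staining. GI50 is the drug concentration giving a 50% reduction in net protein increase relative to control cells over the incubation.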

[2] = tested on: NCI-H226; assay: Cytotoxicity against human NCI-H226 cells; assay type: cell-based; how it was run: as §1
[3] = tested on: NCI-H23; assay: Cytotoxicity against human NCI-H23 cells; assay type: cell-based; how it was run: as §1
[4] = tested on: NCI-H460; assay: Cytotoxicity against human NCI-H460 cells; assay type: cell-based; how it was run: as §1
[5] = tested on: NCI-H522; assay: Cytotoxicity against human NCI-H522 cells; assay type: cell-based; how it was run: as §1
[6] = tested on: HCT-116; assay: Cytotoxicity against human HCT116 cells; assay type: cell-based; how it was run: as §1
[7] = tested on: HCT-15; assay: Cytotoxicity against human HCT15 cells; assay type: cell-based; how it was run: as §1
[8] = tested on: SW-620; assay: Cytotoxicity against human SW620 cells; assay type: cell-based
How it was run: (§2)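 NCI 60 human tumour cell line screen; five concentration levels (100, 10, 1.0, 0.1 and 0.01 μM), 48 h continuous drug exposure. Cell growth estimated by sulforhodamine B (SRB) protein staining. GI50 taken as the drug concentration giving a 50% reduction in net protein increase relative to control cells over the incubation.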

[9] = tested on: SNB-19; assay: Cytotoxicity against human SNB19 cells; assay type: cell-based; how it was run: as §2
[10] = tested on: SNB-75; assay: Cytotoxicity against human SNB75 cells; assay type: cell-based; how it was run: as §2
[11] = tested on: U-251; assay: Cytotoxicity against human U251 cells; assay type: cell-based; how it was run: as §2
[12] = tested on: LOX IMVI; assay: Cytotoxicity against human LOXIMVI cells; assay type: cell-based; how it was run: as §1
[13] = tested on: CCRF-CEM; assay: Anticancer activity against human CCRF-CEM cells after 48 hrs by sulforhodamine B assay; assay type: functional
How it was run: (§3)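 NCI 60-cell-line in vitro screen, second stage: five concentration levels (100, 10, 1.0, 0.1 and 0.01 μM) with 48 h continuous drug exposure. Cell growth was estimated by sulforhodamine B protein staining. GI50 is the drug concentration that gives a 50% reduction in net protein increase relative to control cells over the incubation.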

[14] = tested on: K562; assay: Anticancer activity against human K562 cells after 48 hrs by sulforhodamine B assay; assay type: functional; conditions: K562, 48 h; how it was run: as §3
[15] = tested on: MDA-MB-435; assay: Cytotoxicity against human MDA-MB-435 cells; assay type: cell-based; how it was run: as §1
[16] = tested on: SK-MEL-2; assay: Cytotoxicity against human SK-MEL-2 cells; assay type: cell-based; how it was run: as §1
[17] = tested on: SK-MEL-5; assay: Cytotoxicity against human SK-MEL-5 cells; assay type: cell-based; how it was run: as §1
[18] = tested on: OVCAR-4; assay: Cytotoxicity against human OVCAR4 cells; assay type: cell-based; how it was run: as §1
[19] = tested on: OVCAR-8; assay: Cytotoxicity against human OVCAR8 cells; assay type: cell-based; how it was run: as §1
[20] = tested on: NCI/ADR-RES; assay: Cytotoxicity against human NCI/ADR-RES cells; assay type: cell-based; how it was run: as §1
[21] = tested on: 786-0; assay: Cytotoxicity against human 786-0 cells; assay type: cell-based; how it was run: as §1
[22] = tested on: ACHN; assay: Cytotoxicity against human ACHN cells; assay type: cell-based; how it was run: as §1
[23] = tested on: RXF 393; assay: Cytotoxicity against human RXF393 cells; assay type: cell-based; how it was run: as §1
[24] = tested on: SN12C; assay: Cytotoxicity against human SN12C cells; assay type: cell-based; how it was run: as §2
[25] = tested on: RPMI-8226; assay: Anticancer activity against human RPMI8226 cells after 48 hrs by sulforhodamine B assay; assay type: functional; conditions: RPMI-8226, 48 h; how it was run: as §3
[26] = tested on: A549; assay: Anticancer activity against human A549 cells after 48 hrs by sulforhodamine B assay; assay type: functional; conditions: A549, 48 h; how it was run: as §3
[27] = tested on: HOP-62; assay: Anticancer activity against human HOP62 cells after 48 hrs by sulforhodamine B assay; assay type: functional; conditions: HOP-62, 48 h; how it was run: as §3
[28] = tested on: HOP-92; assay: Anticancer activity against human HOP92 cells after 48 hrs by sulforhodamine B assay; assay type: functional; conditions: HOP-92, 48 h; how it was run: as §3
[29] = tested on: NCI-H226; assay: Anticancer activity against human NCI-H226 cells after 48 hrs by sulforhodamine B assay; assay type: functional; conditions: NCI-H226, 48 h; how it was run: as §3
[30] = tested on: NCI-H23; assay: Anticancer activity against human NCI-H23 cells after 48 hrs by sulforhodamine B assay; assay type: functional; conditions: NCI-H23, 48 h; how it was run: as §3
[31] = tested on: NCI-H460; assay: Anticancer activity against human NCI-H460 cells after 48 hrs by sulforhodamine B assay; assay type: functional; conditions: NCI-H460, 48 h; how it was run: as §3
[32] = tested on: NCI-H522; assay: Anticancer activity against human NCI-H522 cells after 48 hrs by sulforhodamine B assay; assay type: functional; conditions: NCI-H522, 48 h; how it was run: as §3
[33] = tested on: HCT-116; assay: Anticancer activity against human HCT116 cells after 48 hrs by sulforhodamine B assay; assay type: functional; conditions: HCT-116, 48 h; how it was run: as §3

With `Cc1ccc(C2=NNC(c3cc(Cc4ccc(O)c(C5CC(c6ccc(C)cc6)=NN5)c4)ccc3O)C2)cc1` (stereo not drawn) the LC50 [1] was over 100 µM, the LC50 [2] was over 100 µM and the LC50 [3] was over 100 µM. For the same compound, the LC50 [4] was over 100 µM, the LC50 [5] was over 100 µM and the LC50 [6] was 55.2 µM. For the same compound, the LC50 [7] was over 100 µM, the LC50 [8] was over 100 µM and the LC50 [9] was over 100 µM. It also gave an LC50 [10] of over 100 µM, an LC50 [11] of over 100 µM and an LC50 [12] of over 100 µM. For the same compound, the GI50 [13] was 3.85 µM, the GI50 [14] was 7.73 µM and the LC50 [15] was over 100 µM. The LC50 [16] was over 100 µM, the LC50 [17] was 31.7 µM and the LC50 [18] was over 100 µM. For the same compound, the LC50 [19] was over 100 µM, the LC50 [20] was over 100 µM and the LC50 [21] was over 100 µM. The LC50 [22] was over 100 µM, the LC50 [23] was over 100 µM and the LC50 [24] was over 100 µM. For the same compound, the GI50 [25] was 9.89 µM, the GI50 [26] was 6.84 µM and the GI50 [27] was 8.64 µM. It also gave a GI50 [28] of 8.28 µM, a GI50 [29] of 8.28 µM and a GI50 [30] of 5.3 µM. It also gave a GI50 [31] of 4.88 µM, a GI50 [32] of 3.64 µM and a GI50 [33] of 4.11 µM.
